Measured values: the RNAGym collection of RNA variant scans (doi:10.1126/science.aae0568)
This sample holds only a part of the variants without activity.

B1: tRNA (parent)
chain: GUUCCGUUGGCGUAAUGGUAACGCGUCUCCCUCCUAAGGAGAAGACUGCGGGUUCGAGUCCCGUACGGAACG

Variants of: B1
Assay: yeast fitness relative to wild type (ratio to wild type); higher = fitter; tRNA-Arg(CCU), competitive growth, 37 C, YPD
Outline: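 The tRNA-Arg(CCU) gene variants were made by chemical synthesis with a 3% per-site mutation rate at 69 sites and inserted at the native genomic locus of Saccharomyces cerevisiae. After pooling, the strains were competed in YPD at 37°C for 24 hours in six parallel replicates. Gene amplicons from the start population and each end population were read by 100-nucleotide paired-end sequencing, and Darwinian fitness relative to wild type was taken from genotype frequency changes. Genotypes needed ≥ 100 starting reads, and estimates < 0.5 were set to 0.5.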

Variant	yeast fitness
C11U A15C A21G C24G U28A	≤ 0.5
G6C C30A A42C	0.546
C30G A37G A43U	0.593
U3A C31U A36C A65U	≤ 0.5
C5A U16C C33U G63C	≤ 0.5
C11G C22U A40G C60G G63C	≤ 0.5
G25C C34U C66U	≤ 0.5
U8G U54C	0.565
G6A C11G C24U	≤ 0.5
U7A G10C C27G U32A G56C	≤ 0.5
C4G A36U U53A G68A A69G	≤ 0.5
C4A C29G A57G U59A G68U A70G	0.571
A15G G63C A65G	0.543
G10C U32A A36G	≤ 0.5
U7G G9A C31G A36G C62U	≤ 0.5
U13A C30U C55G G58C G63C C66U	≤ 0.5
U3A C31U G63C G67C A69U	0.558
C5G C34G G38C G68C	≤ 0.5
G12A A69G	0.907
U54A	0.659
U19G A21U C33A C49A	≤ 0.5
C61U G63U G68A	0.529
G23U C24G C27U A69C	≤ 0.5
C11A C33U A43U G67A	≤ 0.5

Variant	yeast fitness
C5U G9A A21G C55U	≤ 0.5
C4U G10C U35C G41A C62G A70U	≤ 0.5
G25C C55U A57U	0.551
G9C A42G A57U	0.521
C4U A21U A36G A43C C55U A65G	≤ 0.5
G9C C22G A57C	≤ 0.5
C5A C55A G56C	≤ 0.5
U3G U13C A14U C29A	0.672
C49G A57U G63A G67A	≤ 0.5
U59A A65C A70C	0.551
A20C A37C A43G C61U	≤ 0.5
A21G U35A A43U U59C	≤ 0.5
C4G G18C A65U	≤ 0.5
U19C C31A A69U	0.534
G23A A42G A45U G63C U64C	0.638
C31U C33U A37G U59A U64G	0.525
U35G A42U A69C	≤ 0.5
G6A U28A C31G U35A U47A U54A	≤ 0.5
A37C A40G	0.716
C33A A37C G56A A65G C66U	≤ 0.5
C49A G56A	0.831
A15G G23U C24G A45G	0.554
C29A C31G C60A	0.656
C4G A57U U59G	≤ 0.5

Variant	yeast fitness
A14U U16A U26G C29G	≤ 0.5
C34U G39C C49G	≤ 0.5
C30G C66G	0.574
C11A A15U A20C C34G A65C	≤ 0.5
U3A G18A C22U C61A	≤ 0.5
A14U A42U C61U C66U	≤ 0.5
C27U C46G C66G A69G	≤ 0.5
A20G A57U A65U G68C	≤ 0.5
C33U G48A U64G	0.618
G17A U26C U28C A42C C66U	≤ 0.5
G23C A42G G67A	≤ 0.5
G50C C62U	0.963
G12A U26C C62U	0.579
G25U C30U A40U	≤ 0.5
C11A C61U	0.621
A21G G25C C27G A42C A43G	≤ 0.5
G6C C22A C31G G51A C66U	≤ 0.5
C24A A36G A43G A57G	≤ 0.5
C4A C24U A65U	≤ 0.5
U7A C22G C24G U28C G56A A65U	≤ 0.5
U8C G9A C34U G39C	≤ 0.5
A21C C49U	0.824
U59G A65C	0.558
C27U C31U A40U A45U C49G G63A	0.589

Variant	yeast fitness
U13A C55U	0.626
G12C A15C U19A C34U C49G A69U	≤ 0.5
C11G C61G	0.705
A15G G38C C60G	≤ 0.5
C24U U26A	0.938
C27A C33A A42U	0.619
C4A U47A	0.857
C60G C62G A70G	≤ 0.5
G17C G63A C66U	≤ 0.5
A40U A42C	0.752
G9A C11A A14C U16A C31A C61U	≤ 0.5
C5A G9A	0.975
U2C A20G C22U C24A A69G	≤ 0.5
C27U U47C	0.975
C11A C29A G52C G68C	≤ 0.5
A14G C33U A40U C62G	0.68
A20U G50A A65U	≤ 0.5
C5G U13C A21G C49A	≤ 0.5
G48A G50U U54G A70U	≤ 0.5
A15U C29A C49G A69U	≤ 0.5
A37C G38A G63A	0.549
C4G A20G G39A A45C	≤ 0.5
A14C G44A C66U	≤ 0.5
G18C U19G C27U A43U G67U	≤ 0.5

Variant	yeast fitness
C29G U32C A36U C61G	≤ 0.5
U2A C33A C55A G63A	0.513
U2C A42C C66U	0.574
C11U C29U G38A G48C C62G	≤ 0.5
G9C A14C C22G G52A U53A	0.503
U7G A15G U19C A21G G41A C55A	0.575
A14C C31U A36U A69C	0.624
G23A C30U A70C	≤ 0.5
A14C G17A G48C C55U G63U	≤ 0.5
U2C A40C A57C C66U	≤ 0.5
U13C A42U U47C G51A A70C	≤ 0.5
C5G C34U C46A C62U	≤ 0.5
U2G C24G C49A	≤ 0.5
C11U G52C G67C	≤ 0.5
U16G C49U	0.916
G6A C11U C24U	≤ 0.5
U8C C11U G58U C61A	≤ 0.5
C5U U28A G41A U54C	≤ 0.5
G17A G18C A20G G39C	≤ 0.5
U8G C34A	≤ 0.5
G9A C31A A65C	0.871
U8A U32C	0.648
U8G U35G C55G	≤ 0.5
U16C U47C G51U	≤ 0.5

Variant	yeast fitness
A20U C49U A69U	0.683
C5A G48C G51C U53A C66A	0.559
C24A G39C A70C	0.601
U13A C30U G58C	≤ 0.5
A15G G23A G50A A57C A65U	0.6
G10A A14C C34U A42G A65U G68A	≤ 0.5
U3A C4A U8C C31U A37U G48C C66U	≤ 0.5
U2C G23C C33A G50C G58C A70G	≤ 0.5
U2C A36C G38C C55U C62A	≤ 0.5
A40C A65U C66A	0.562
U2G A15C A36C A69U A70G	≤ 0.5
C5G C29G A65G	0.565
A14U U26C A42U	0.676
C27A C34U C62U U64C	≤ 0.5
C5A A15U C31G G39A G58A	≤ 0.5
A20G G41A A70G	0.571
U2C G10A C30U	0.629
G50A C60G U64G	0.521
U13G U35C G38A A42U G58C	≤ 0.5
C4U G18A A21C A65C	≤ 0.5
A37U G50A	0.804
G17A G38C A45U C66U	≤ 0.5
G25A C49U	0.991
A15G C31G A40U	0.586

Variant	yeast fitness
A15C A21U	0.546
G9A C29A G48A	≤ 0.5
U16G U54C A69C	0.718
A45U U54A	0.702
G6A A15U	0.628
C46U G58C	0.825
A45C G63C	0.589
A43G G50A G51A	≤ 0.5
C5G	0.992
A15U A20C G23A C30U	≤ 0.5
G6A U32G U35G	≤ 0.5
A21U C22U C55U	≤ 0.5
G12A C27U C33U U47A A70C	≤ 0.5
A15U A45C C49U	0.618
C11U U26A	0.999
C4G U13C G23U G48C G50A	≤ 0.5
A14U U26G	0.675
C11U A15G	1.01
U8G A20U C62A	0.624
A21C U32C U64A	0.664
U8C U19A A37G	0.559
G25C A40U G48C	≤ 0.5
A20C A21G G56C C66U	≤ 0.5
